Test results taken from article PMC4391825 (Chembiochem : a European journal of chemical biology, 2014).

Experiments:
Format in all cases: biochemical
SaPanK [1] = target: T1, SaPanK (Staphylococcus aureus, UniProt Q8NVG0); assay: RP-HPLC of stepwise conversion to […]a; settings: ATP, MgCl2; 100 mM Tris-HCl pH 7.60, 25 °C (large-scale mixture)
T1 sequence (Q8NVG0 1-267): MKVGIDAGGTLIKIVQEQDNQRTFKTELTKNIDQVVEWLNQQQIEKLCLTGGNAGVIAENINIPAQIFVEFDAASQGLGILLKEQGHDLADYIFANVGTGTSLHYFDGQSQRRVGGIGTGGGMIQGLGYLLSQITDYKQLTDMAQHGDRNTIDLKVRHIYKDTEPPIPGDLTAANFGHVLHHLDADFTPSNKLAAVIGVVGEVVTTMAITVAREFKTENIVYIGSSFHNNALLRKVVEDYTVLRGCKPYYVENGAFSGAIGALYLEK

SaPanK [2] = target: T1, SaPanK; assay: RP-HPLC of stepwise conversion to […]b; settings: ATP, MgCl2; 100 mM Tris-HCl pH 7.60, 25 °C (large-scale mixture)
PhaECAv = target: T2, PhaECAv (Allochromatium vinosum, UniProt P45370); assay: continuous DTNB assay of CoA release, SigmaPlot fit
T2 sequence (P45370 1-355): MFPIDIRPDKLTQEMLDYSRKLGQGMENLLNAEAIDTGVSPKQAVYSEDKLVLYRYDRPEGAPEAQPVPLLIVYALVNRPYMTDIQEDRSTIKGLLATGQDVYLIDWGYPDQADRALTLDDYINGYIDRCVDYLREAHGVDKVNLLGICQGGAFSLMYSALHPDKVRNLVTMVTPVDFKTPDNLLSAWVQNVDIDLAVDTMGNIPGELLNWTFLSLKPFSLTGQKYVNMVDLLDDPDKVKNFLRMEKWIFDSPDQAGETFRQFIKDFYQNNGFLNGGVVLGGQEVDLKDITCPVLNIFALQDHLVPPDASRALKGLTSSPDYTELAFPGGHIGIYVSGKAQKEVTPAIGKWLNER
T2 sequence (P45372 1-357 partner): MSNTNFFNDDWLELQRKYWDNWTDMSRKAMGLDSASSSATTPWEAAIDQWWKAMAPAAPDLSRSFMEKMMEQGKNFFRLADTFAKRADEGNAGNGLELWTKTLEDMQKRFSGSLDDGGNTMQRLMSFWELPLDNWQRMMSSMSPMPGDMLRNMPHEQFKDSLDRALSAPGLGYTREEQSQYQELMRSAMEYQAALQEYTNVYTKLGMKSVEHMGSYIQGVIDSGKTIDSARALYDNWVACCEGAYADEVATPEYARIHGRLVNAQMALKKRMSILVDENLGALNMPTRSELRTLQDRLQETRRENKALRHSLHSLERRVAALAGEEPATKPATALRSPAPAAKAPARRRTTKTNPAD
Summary of the method: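 Purified wild-type PhaECAv at 5.80 nM, assayed at 30 °C in 100 mM KPi (pH 7.80) with 0.30 mM DTNB, 2 mg/mL BSA, HBCoA 0.025 to 1.60 mM, and test compound at varied concentrations. CoA release followed as A412 (ε 13.7 mM−1cm−1). Rates were taken from the initial fast-phase slope, in duplicate, and fitted to Michaelis-Menten inhibition models; Lineweaver-Burk plots assigned the mode.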

Structure (SMILES): CCCC(=O)O[C@H](C)CC(=O)O[C@H](C)CC(=O)CCCNC(=O)CCNC(=O)[C@H](O)C(C)(C)CO [17a, (R)-((R)-7-(3-((R)-2,4-dihydroxy-3,3-dimethylbutanamido)propanamido)-4-oxoheptan-2-yl) 3-(butyryloxy)butanoate]
- RP-HPLC of stepwise conversion to 24a (SaPanK [1]): with sequential additions of SaPanK, EcCoaD, and EcCoaE, the resulting products were eluted faster

Structure (SMILES): CCCC(=O)O[C@H](C)CC(=O)O[C@H](C)CC(=O)O[C@H](C)CC(=O)CCCNC(=O)CCNC(=O)[C@H](O)C(C)(C)CO [17b, (R)-((R)-7-(3-((R)-2,4-dihydroxy-3,3-dimethylbutanamido)propanamido)-4-oxoheptan-2-yl) 3-((R)-3-(butyryloxy)butanoyloxy)butanoate]
- RP-HPLC of stepwise conversion to 24b (SaPanK [2]): with sequential additions of SaPanK, EcCoaD, and EcCoaE, the resulting products were eluted faster

Structure (SMILES): CCCC(=O)O[C@H](C)CC(=O)O[C@H](C)CC(=O)CCCNC(=O)CCNC(=O)[C@H](O)C(C)(C)COP(=O)(O)OP(=O)(O)OC[C@H]1O[C@@H](n2cnc3c(N)ncnc32)[C@H](O)[C@@H]1OP(=O)(O)O [26a, sT-CH2-CoA]
- Ki (PhaECAv): 600 ± 30 µM

Structure (SMILES): CCCC(=O)O[C@H](C)CC(=O)O[C@H](C)CC(=O)O[C@H](C)CC(=O)CCCNC(=O)CCNC(=O)[C@H](O)C(C)(C)COP(=O)(O)OP(=O)(O)OC[C@H]1O[C@@H](n2cnc3c(N)ncnc32)[C@H](O)[C@@H]1OP(=O)(O)O [26b, sTet-CH2-CoA]
- Ki (PhaECAv): 500 ± 30 µM

Structure (SMILES): CCCC(=O)O[C@H](C)CC(=O)O[C@H](C)CC=O [compound 29, sT-aldehyde]
- Ki (PhaECAv): 3130 ± 470 µM
